SIAE inh – human SIAE inhibition, primary screen. inhibition, % at 9.66 µM. 0.69% of 370,000 active. Q9HAT2. AID 1053197. SIAE FP-Rh probe binding, fluorescence polarization;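 active = inhibition above a cutoff: mean of compounds within the control limits plus 3 SD of those, cut at about 17% in these data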;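 also: 0% = plate median of compound wells and 100% = probe without SIAE protein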
PRMT1 inh – PRMT1 (human) inhibition, primary screen | inhibition, % at 2.79 µM | 1.3% of 370,000 active | recombinant PRMT1, activity-based probe fluorescence polarization | Q99873;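 active = inhibition above about 21% made by adding two undisclosed values, limit read from the data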
Target sequence (Q99873 whole entry, looked up): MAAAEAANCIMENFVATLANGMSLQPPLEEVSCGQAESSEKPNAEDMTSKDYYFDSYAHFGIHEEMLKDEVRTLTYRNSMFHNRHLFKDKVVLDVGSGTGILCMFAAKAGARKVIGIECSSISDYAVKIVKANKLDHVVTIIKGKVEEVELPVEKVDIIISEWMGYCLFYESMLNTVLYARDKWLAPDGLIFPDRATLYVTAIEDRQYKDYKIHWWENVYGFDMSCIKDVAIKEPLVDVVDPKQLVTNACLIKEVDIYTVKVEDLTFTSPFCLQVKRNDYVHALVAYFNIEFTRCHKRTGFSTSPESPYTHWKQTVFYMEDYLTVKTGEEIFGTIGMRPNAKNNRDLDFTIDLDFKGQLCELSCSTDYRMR
mABHD4 FP – inhibits mouse alpha/beta hydrolase domain 4; Q8VD66; purified mABHD4, FP-Rh probe fluorescence polarization; inhibition, % at 8.92 µM; 0.54% of 370,000 active;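 active = inhibition exceeding the mean over every tested compound plus 3 SD, cut at about 30% in these data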;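 also: 0% = plate median of compound wells and 100% = S159A mutant with DMSO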
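Assay system: Wild-type mouse ABHD4 protein | Medium: HEPES pH 7.0 buffer, 150 mM NaCl, 0.01% Pluronic F-127 | Incubation: Enzyme–compound pre-incubation 45 min, then probe 60 min, both 25 °C | Technique: Fluorescence polarization with parallel and perpendicular emission, 525/598 nm | Evaluation: % inhibition of FP-Rh probe binding versus controls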
rCAG binder – r(CAG) repeat RNA binding. TO-PRO-1 dye displacement fluorescence. inhibition, % at 3 µM. 1.3% of 370,000 active. AID 651821;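 active = inhibition above the plate cutoff, the mean of all test compounds on that plate plus 3 SD, cut at about 35% in these data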;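 also: 0% = DMSO alone and 100% = 100 µM mitoxantrone as full dye displacement; higher means more dye released from RNA so lower well fluorescence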
TCR-CD3 inh – blocks the human TCR-CD3 interaction; 0.37% of 360,000 active; AID 651800; inhibition, % at 9.4 µM; TAMRA-labeled TCR probe fluorescence, biochemical;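 also: recombinant mutant TCR 2C K166C tagged with TAMRA read by polarization; 0% = receptor in buffer alone and 100% = receptor with positive control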
BSA probe FL – interferes with TAMRA-BSA probe, flagging TCR-CD3 hits; shares compounds with TCR-CD3 inh; TAMRA-labeled BSA probe fluorescence counterscreen; inhibition, % at 9.4 µM; 10% of 1,200 active; AID 652035; in the data active = inhibition above about 23%;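 also: 0% = buffer low control and 100% = reference high control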
TCR-CD3 conf – confirmation of human TCR-CD3 interaction inhibitors | shares compounds with TCR-CD3 inh | TAMRA-labeled TCR probe fluorescence binding assay | inhibition, % at 9.4 µM | 48% of 1,200 active
* = called active by the depositor; · = no result shown. Sampled rows, rich in hits. Any-hit rate of the full collection: about 3.3%. Rule as the data show it, unless noted: active = inhibition above about 19%; inactive = the rest.

SMILES	SIAE inh	PRMT1 inh	mABHD4 FP	rCAG binder	TCR-CD3 inh	BSA probe FL	TCR-CD3 conf
CCOc1ccc(C(=O)Nc2cc(-c3nc4ccccc4[nH]3)ccc2Cl)cc1[N+](=O)[O-]	-78	-1	-50	24	25*	20	40*
CN(c1c2c(nc3ncnn13)CCCC2)C1CCCCC1	-2	-1	2	-1	·	·	·
CCOC(=O)C1CCN(CC(O)COCc2cccs2)CC1 (stereo unspecified)	-1	-2	2	-5	23*	-1	-3
C=CCN(c1ccccc1)S(=O)(=O)c1ccc2c(c1)oc(=O)n2C	-4	-1	4	0	64*	3	6
O=C1NC[C@@H](CCCCN2C[C@H](Cc3ccc(O)cc3)N(Cc3ccccc3)C(=O)C2=O)N(CCc2ccc(O)cc2)C1=O	1	0	4	3	-1	·	·
CCN(c1ccccc1)S(=O)(=O)c1cc(NC(=O)C2CC2)ccc1Cl	-9	3	-4	3	0	·	·
O=C(CCCC(=O)Nc1ccc(Br)cc1)N/N=C/c1ccccc1	8	-2	-4	-2	6	·	·
O=C(Nc1ccc(OC(F)(F)F)cc1)Nc1c(-c2ccc(F)cc2)nc2ncccn12	-3	4	3	8	·	·	·
O=C(Nc1ccc(Cl)cc1)O[C@@H]1CC[C@@]23CCCN2C(=O)CCC[C@H]3C1	-2	0	-5	·	·	·	·
CCC(CC)C(C(=O)NCc1ccccc1)N1CCN(c2cccc(C)c2C)CC1 (stereo unspecified)	3	-4	-5	1	31*	-1	-1
O=C(NNC(=O)c1cc(Cl)ccc1O)c1cccc(S(=O)(=O)N2CCOCC2)c1	13	1	17	18	43*	-11	31*
Cc1ccc(S(=O)(=O)N/N=C\c2cn(-c3ccccc3)nc2-c2ccccc2)cc1	-61	3	-36	23	-5	·	·
CCNc1nc(NC(C)C)nc(N(C#N)CC(=O)OC)n1	5	1	-8	15	22*	4	4
O=C1C(Cl)=C(N2CCOCC2)C(=O)N1c1ccc(Br)cc1	3	25*	7	4	2	·	·
COC(=O)[C@]12CCCCC=C1N(Cc1ccc(OC)cc1)C(=O)[C@@H]2CC(=O)N1CCCCC1	-3	1	5	1	·	·	·
CN(c1ccccc1)S(=O)(=O)c1ccc(Cl)c(C(=O)Nc2ccc(-c3nc4ccccc4[nH]3)cc2)c1	-139	2	-106	21	60*	27*	54*
CC1=C2NC(N)=[N+](Cc3ccc4c(c3)OCO4)CC2NOC1 (stereo unspecified)	9	3	9	·	·	·	·
Cc1ccccc1NC(=O)C(C)OC(=O)CCC(=O)c1ccccc1 (stereo unspecified)	-4	0	-2	2	3	·	·
CCC[C@H]1[C@@H](NS(=O)(=O)c2ccccc2[N+](=O)[O-])CC[C@@]23CCCN2C(=O)CCC[C@@H]13	-1	1	6	·	·	·	·
Cc1ccc(C(=O)Nc2cnc3ccccn3c2=O)cc1	-6	-2	-8	-2	25*	-2	-3
O=C(NNC(=O)C1CCN(S(=O)(=O)c2c(Cl)cccc2Cl)CC1)c1ccccc1O	6	1	8	17	31*	-11	27*
CC(C)C(=O)Nc1ccc(C(=O)NNC(=S)NC(=O)c2ccco2)cc1	-1	6	-1	-1	33*	-1	36*
O=C(NNC(=O)C1CCN(S(=O)(=O)c2ccccc2C(F)(F)F)CC1)c1ccccc1O	9	-2	6	10	31*	-7	23*
CCOC(=O)c1ccc(CC2S/C(=C(\C#N)C(C)=O)NC2=O)cc1 (stereo unspecified)	-5	-2	5	16	2	·	·
O=C1c2ccccc2C(c2nnnn2-c2ccc3c(c2)OCCO3)N1Cc1ccco1 (stereo unspecified)	16	3	2	3	25*	4	0
SMILES	SIAE inh	PRMT1 inh	mABHD4 FP	rCAG binder	TCR-CD3 inh	BSA probe FL	TCR-CD3 conf
Cc1ccc(C(=O)NNC(=S)NC(=O)c2ccco2)cc1	2	-3	0	2	10	·	·
COc1ccccc1NS(=O)(=O)c1cccc(C(=O)N/N=C/c2cn(-c3ccccc3)nc2-c2ccccc2)c1	-97	-5	-91	15	45*	22	44*
CCOC(=O)C(CC)/C(C)=N\NC(=O)c1ccccc1O (stereo unspecified)	6	0	9	-9	35*	22	38*
COc1cc(CNn2c(C)n[nH]c2=S)cc(Cl)c1OCc1ccccc1	0	24*	-8	8	0	·	·
CCn1c(CSc2ncn[nH]2)nc2cc(C(=O)O)ccc21	7	-3	2	-2	8	·	·
COc1ccc(-c2cc(CNc3nc4cc(-c5ccccc5C)sc4c(=O)n3C)on2)cc1	-51	1	-20	10	30*	8	12
O=C(NNC(=O)c1cc(Cl)ccc1O)c1cccs1	0	-6	15	-1	25*	-15	19*
C[C@H](CCCCC1(C)OCCO1)CCC(=O)N(c1ccccc1)c1ccccc1	1	2	-7	1	·	·	·
CCN1CCN(C(=O)c2cc3sccc3n2CC(=O)c2ccccc2)CC1	67*	1	6	-5	8	·	·
C/C(=N\Nc1nccnc1Cl)c1ccc(O)cc1	-2	-3	14	-2	1	·	·
COc1cccc(OC)c1C(=O)NCCc1ccccc1	-3	10	-7	-2	1	·	·
CCOC(=O)C1CCN(c2nc(C)cc(C)c2C#N)CC1	-2	0	0	-6	7	·	·
CC(C)N(CCn1c(SCC(=O)N2CC(=O)Nc3ccccc32)nc2ccccc2c1=O)C(C)C	-7	0	6	-7	2	·	·
O=C1CSC(=S)N1/N=C/C=C/c1ccccc1	8	21*	8	24	-3	·	·
Nc1ccccc1SCc1c(Cl)cccc1Cl	2	4	0	0	-1	·	·
O=C(Nc1ccc2c(c1)OCO2)C1COc2ccccc2O1 (stereo unspecified)	7	-1	-1	-1	48*	-1	-2
CCOC(=O)c1ccc(N2CSC3=C(C#N)C(c4cccs4)CC(=O)N3C2)cc1 (stereo unspecified)	5	14	15	15	-2	·	·
CC(CN1c2ccccc2Sc2ccccc21)N(C)C (stereo unspecified)	6	0	4	2	5	·	·
